Experimental data as given in ChEMBL document CHEMBL1667800, “Synthesis, DNA/RNA affinity and antitumour activity of new aromatic diamidines linked by 3,4-ethylenedioxythiophene” (Eur J Med Chem, 2011).
Activity calls are given as the source filed them. No cut-off for these calls is given here.

Assays:
Caco-2 = assay: Cytotoxicity against human Caco2 cells after 72 hrs by MTT assay; assay type: functional; settings: Caco-2, 72 h
Outline: (§1)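 Cells were seeded at 2 × 10^4 cells/mL and attached overnight at 37 °C, 5% CO2. They were then exposed for 72 h to compounds from aqueous stocks (working solutions 10^-3–10^-6 mol dm^-3). MTT was added for 4 h at 37 °C, formazan dissolved in DMSO, and absorbance read at 570 nm. GI50 is the mean ± SD of three independent experiments run in triplicate.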

HeLa [1] = assay: Induction of cell cycle arrest in human HeLa assessed as accumulation at S-phase at 1x10'-6 M after 24 hrs by FACS analysis (RVb = 27.7+/-4.2%); assay type: functional
Calf thymus DNA [2] = assay: Binding affinity to calf thymus DNA assessed as melting temperature at compound over DNA molar ratio of 0.1 at pH 7 by thermal denaturation assay; assay type: nucleic-acid assay; settings: Bos taurus
Outline: (§2)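 Thermal melting of ds-polynucleotide (ct-DNA or poly A-poly U) alone and with compound at the given r, Na-cacodylate pH 7.0, I = 0.05 mol dm^-3. Absorbance at 260 nm was followed versus temperature, with compound absorbance subtracted and the curve normalized. Tm was taken from the first-derivative maximum or by tangent. ΔTm = Tm(complex) − Tm(free nucleic acid).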

HeLa [3] = assay: Induction of cell cycle arrest in human HeLa assessed as accumulation at G0/G1-phase at 5x10'-6 M after 48 hrs by FACS analysis (RVb = 61.2+/-2.3%); assay type: functional
Calf thymus DNA [4] = assay: Binding affinity to calf thymus DNA assessed as melting temperature at compound over DNA molar ratio of 0.3 at pH 7 by thermal denaturation assay; assay type: nucleic-acid assay; settings: Bos taurus; outline: as §2
Calf thymus DNA [5] = assay: Binding affinity to calf thymus DNA assessed as hyperchromic effect at compound over DNA molar ratio of 0.5 by UV-Vis spectra; assay type: nucleic-acid assay; settings: Bos taurus; in the assay text read “hypochromic effect” for “hyperchromic effect”
Outline: (§3)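 UV-Vis titration of compound (c = 1.97 × 10^-5 mol dm^-3 in the shown example) with ct-DNA. Na-cacodylate buffer, pH 7.0, I = 0.05 mol dm^-3, 1 cm quartz cuvette. Absorbance at the maximum was tracked against c(ct-DNA). Ks and n were obtained by non-linear least-squares Scatchard fitting.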

HeLa [6] = assay: Induction of cell cycle arrest in human HeLa assessed as accumulation at S-phase at 1x10'-6 M after 72 hrs by FACS analysis (RVb = 28.8+/-3.2%); assay type: functional
HeLa [7] = assay: Induction of cell cycle arrest in human HeLa assessed as accumulation at S-phase at 5x10'-6 M after 72 hrs by FACS analysis (RVb = 28.8+/-3.2%); assay type: functional
HeLa [8] = assay: Induction of cell cycle arrest in human HeLa assessed as accumulation at G0/G1-phase at 5x10'-6 M after 72 hrs by FACS analysis (RVb = 63.4+/-3.2%); assay type: functional
HeLa [9] = assay: Induction of cell cycle arrest in human HeLa assessed as accumulation at G2/M-phase at 5x10'-6 M after 72 hrs by FACS analysis (RVb = 7.8+/-3.1%); assay type: functional
HeLa [10] = assay: Induction of cell cycle arrest in human HeLa assessed as accumulation at G2/M-phase at 1x10'-6 M after 24 hrs by FACS analysis (RVb = 10.1+/-3.4%); assay type: functional
Nucleic Acid = assay: Binding affinity to polu A-poly U assessed as melting temperature at compound over DNA molar ratio of 0.3 at pH 7 by thermal denaturation assay; assay type: nucleic-acid assay; outline: as §2
Calf thymus DNA [11] = assay: Binding affinity to calf thymus DNA assessed as batochromic effect at compound over DNA molar ratio of 0.2 by UV-Vis spectra; assay type: nucleic-acid assay; settings: Bos taurus; outline: as §3
HEp-2 = assay: Cytotoxicity against human Hep2 cells after 72 hrs by MTT assay; assay type: functional; settings: HEp-2, 72 h; outline: as §1
HeLa [12] = assay: Induction of cell cycle arrest in human HeLa assessed as accumulation at S-phase at 5x10'-6 M after 48 hrs by FACS analysis (RVb = 30.4+/-3.7%); assay type: functional
HeLa [13] = assay: Induction of cell cycle arrest in human HeLa assessed as accumulation at S-phase at 1x10'-6 M after 48 hrs by FACS analysis (RVb = 30.4+/-3.7%); assay type: functional
HeLa [14] = assay: Induction of cell cycle arrest in human HeLa assessed as accumulation at G0/G1-phase at 1x10'-6 M after 48 hrs by FACS analysis (RVb = 61.2+/-2.3%); assay type: functional
Calf thymus DNA [15] = assay: Binding affinity to calf thymus DNA assessed as batochromic effect at compound over DNA molar ratio of 0.2 by fluorimetric titration; assay type: nucleic-acid assay; settings: Bos taurus
Outline: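 Fluorimetric titration of compound (about 1.0 × 10^-6 mol dm^-3) with ct-DNA. Excitation above 360 nm to avoid inner-filter effects. Na-cacodylate buffer, pH 7.0, I = 0.05 mol dm^-3. Emission at the maximum was plotted against c(ct-DNA). Ks and n were obtained by non-linear Scatchard fitting.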

MCF7 = assay: Cytotoxicity against human MCF7 cells after 72 hrs by MTT assay; assay type: functional; settings: MCF7, 72 h; outline: as §1
AGS = assay: Cytotoxicity against human AGS cells after 72 hrs by MTT assay; assay type: functional; outline: as §1
HeLa [16] = assay: Induction of cell cycle arrest in human HeLa assessed as accumulation at G2/M-phase at 1x10'-6 M after 72 hrs by FACS analysis (RVb = 7.8+/-3.1%); assay type: functional
HeLa [17] = assay: Induction of cell cycle arrest in human HeLa assessed as accumulation at G0/G1-phase at 5x10'-6 M after 24 hrs by FACS analysis (RVb = 62.2+/-4.4%); assay type: functional
Calf thymus DNA [18] = assay: Binding affinity to calf thymus DNA assessed as DNA CD band at compound over DNA molar ratio of > 0.2 by circular dichroism titration; assay type: nucleic-acid assay; settings: Bos taurus
Outline: (§4)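 CD titration of polynucleotide (2.0 × 10^-5 mol dm^-3, as phosphate) with added compound over a range of r = [compound]/[polynucleotide]. Na-cacodylate buffer, pH 7.0, I = 0.05 mol dm^-3, 1 cm quartz cuvette. ct-DNA was sonicated and filtered before use. Changes in the polynucleotide CD band and induced CD bands were followed.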

Calf thymus DNA [19] = assay: Binding affinity to calf thymus DNA minor groove assessed as DNA CD band at compound over DNA molar ratio of < 0.2 by circular dichroism titration; assay type: nucleic-acid assay; settings: Bos taurus; outline: as §4
HeLa [20] = assay: Induction of cell cycle arrest in human HeLa assessed as accumulation at G2/M-phase at 1x10'-6 M after 48 hrs by FACS analysis (RVb = 8.4+/-3.9%); assay type: functional
HeLa [21] = assay: Induction of cell cycle arrest in human HeLa assessed as accumulation at S-phase at 5x10'-6 M after 24 hrs by FACS analysis (RVb = 27.7+/-4.2%); assay type: functional
HeLa [22] = assay: Cytotoxicity against human HeLa cells after 72 hrs by MTT assay; assay type: functional; outline: as §1
[23] = Cytotoxicity against MDCK cells after 72 hrs by MTT assay; assay type: cell-based, Canis lupus familiaris; settings: dog; outline: as §1
Calf thymus DNA [24] = assay: Binding affinity to calf thymus DNA assessed as melting temperature at compound over DNA molar ratio of 0.2 at pH 7 by thermal denaturation assay; assay type: nucleic-acid assay; settings: Bos taurus; outline: as §2
HeLa [25] = assay: Induction of cell cycle arrest in human HeLa assessed as accumulation at G0/G1-phase at 1x10'-6 M after 72 hrs by FACS analysis (RVb = 63.4+/-3.2%); assay type: functional
HeLa [26] = assay: Induction of cell cycle arrest in human HeLa assessed as accumulation at G2/M-phase at 5x10'-6 M after 48 hrs by FACS analysis (RVb = 8.4+/-3.9%); assay type: functional
NCI-H358 = assay: Cytotoxicity against human NCI-H358 cells after 72 hrs by MTT assay; assay type: functional; settings: NCI-H358, 72 h; outline: as §1
HeLa [27] = assay: Induction of cell cycle arrest in human HeLa assessed as accumulation at G0/G1-phase at 1x10'-6 M after 24 hrs by FACS analysis (RVb = 62.2+/-4.4%); assay type: functional
MIA PaCa-2 = assay: Cytotoxicity against human MIAPaCa2 cells after 72 hrs by MTT assay; assay type: functional; settings: MIA PaCa-2, 72 h; outline: as §1
HeLa [28] = assay: Induction of cell cycle arrest in human HeLa assessed as accumulation at G2/M-phase at 5x10'-6 M after 24 hrs by FACS analysis (RVb = 10.1+/-3.4%); assay type: functional
HeLa [29] = assay: Induction of cell cycle arrest in human HeLa assessed as accumulation at G2/M-phase at 5x10'-5 M after 24 hrs by FACS analysis (RVb = […]); assay type: functional
HeLa [30] = assay: Induction of cell cycle arrest in human HeLa assessed as accumulation at S-phase at 5x10'-5 M after 48 hrs by FACS analysis (RVb = 62.2+/-4.4%); assay type: functional
HeLa [31] = assay: Induction of cell cycle arrest in human HeLa assessed as accumulation at G0/G1-phase at 5x10'-5 M after 24 hrs by FACS analysis (RVb = 62.2+/-4.4%); assay type: functional
HeLa [32] = assay: Induction of cell cycle arrest in human HeLa assessed as accumulation at S-phase at 5x10'-5 M after 24 hrs by FACS analysis (RVb = 62.2+/-4.4%); assay type: functional
HeLa [33] = assay: Induction of cell cycle arrest in human HeLa assessed as accumulation at G2/M-phase at 5x10'-5 M after 48 hrs by FACS analysis (RVb = […]); assay type: functional
HeLa [34] = assay: Induction of cell cycle arrest in human HeLa assessed as accumulation at G0/G1-phase at 5x10'-5 M after 72 hrs by FACS analysis (RVb = 62.2+/-4.4%); assay type: functional
HeLa [35] = assay: Induction of cell cycle arrest in human HeLa assessed as accumulation at G0/G1-phase at 5x10'-5 M after 48 hrs by FACS analysis (RVb = 62.2+/-4.4%); assay type: functional
HeLa [36] = assay: Induction of cell cycle arrest in human HeLa assessed as accumulation at G2/M-phase at 5x10'-5 M after 72 hrs by FACS analysis (RVb = […]); assay type: functional
HeLa [37] = assay: Induction of cell cycle arrest in human HeLa assessed as accumulation at S-phase at 5x10'-5 M after 72 hrs by FACS analysis (RVb = 62.2+/-4.4%); assay type: functional

Cl.Cl.c1cc(-c2sc(-c3ccc(C4=NCCN4)cc3)c3c2OCCO3)ccc1C1=NCCN1
GI50 (Caco-2): 3.1 µM
Activity (HeLa [1]): 30.2%
ΔTm (Calf thymus DNA [2]): 10.8 °C
Activity (HeLa [3]): 44.2%
ΔTm (Calf thymus DNA [4]): > 16 °C
Activity (Calf thymus DNA [5]): Active
Activity (HeLa [6]): 25.9%
Activity (HeLa [7]): 32.5%
Activity (HeLa [8]): 46.4%
Activity (HeLa [9]): 21.1%
Activity (HeLa [10]): 14.4%
ΔTm (Nucleic Acid): 17 °C
Activity (Calf thymus DNA [11]): Active
GI50 (HEp-2): 3 µM
Activity (HeLa [12]): 37.3%
Activity (HeLa [13]): 33.1%
Activity (HeLa [14]): 59.6%
Activity (Calf thymus DNA [15]): Active
GI50 (MCF7): 2.7 µM
GI50 (AGS): 4.3 µM
Activity (HeLa [16]): 11.9%
Activity (HeLa [17]): 53.3%
Activity (Calf thymus DNA [18]): Active
Activity (Calf thymus DNA [19]): Active
Activity (HeLa [20]): 7.3%
Activity (HeLa [21]): 29.1%
GI50 (HeLa [22]): 1.5 µM
GI50 at 72 h [23]: 17 µM
ΔTm (Calf thymus DNA [24]): 14.3 °C
Activity (HeLa [25]): 62.2%
Activity (HeLa [26]): 18.5%
GI50 (NCI-H358): 4.1 µM
Activity (HeLa [27]): 55.4%
GI50 (MIA PaCa-2): 9 µM
Activity (HeLa [28]): 17.6%

CN1CCN(c2ccc3[nH]c(-c4ccc5[nH]c(-c6ccc(O)cc6)nc5c4)nc3c2)CC1 [HOECHST 33258]
GI50 (Caco-2): 84 µM
Activity (HeLa [29]): 7.1%
Activity (HeLa [30]): 42.6%
Activity (HeLa [31]): 51.3%
Activity (HeLa [32]): 41.6%
Activity (HeLa [33]): 8.4%
Activity (HeLa [34]): 45.7%
GI50 (HEp-2): 132 µM
GI50 (MCF7): 5.7 µM
Activity (HeLa [35]): 49%
GI50 (AGS): 112 µM
GI50 (HeLa [22]): 116 µM
GI50 at 72 h [23]: 158 µM
Activity (HeLa [36]): 11.2%
Activity (HeLa [37]): 43.1%
GI50 (NCI-H358): 91.7 µM
GI50 (MIA PaCa-2): 192 µM
